# Measurements: publication PMC3972761 (Chemistry & biology, 2008)
# Marks after values point to notes of the source that are not given here.
# How the values were obtained:
# [1] = system: recombinant MGL; conditions: read-out: IC50, recombinant MGL; time-dependent; ref Alexander and Cravatt, 2006; cited from earlier work
# [2] = molecular target: T1, hMGL cysteine residues (Homo sapiens, UniProt Q99685); assay: MALDI-TOF MS of tryptic digest of NAM-treated hMGL; conditions: for Relative Alkylation of Cys39: percent alkylation of Cys39 relative to Cys208
# T1 sequence (Q99685 1-303): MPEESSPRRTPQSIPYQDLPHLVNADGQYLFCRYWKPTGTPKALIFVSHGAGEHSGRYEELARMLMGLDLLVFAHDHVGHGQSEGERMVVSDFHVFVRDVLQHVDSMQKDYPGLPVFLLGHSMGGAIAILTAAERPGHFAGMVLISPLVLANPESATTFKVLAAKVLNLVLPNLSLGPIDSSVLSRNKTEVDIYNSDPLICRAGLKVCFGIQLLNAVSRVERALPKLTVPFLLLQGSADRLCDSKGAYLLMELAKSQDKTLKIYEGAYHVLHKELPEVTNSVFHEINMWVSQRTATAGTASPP
# In short: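 Purified His-tagged hMGL (3 μM) was incubated 1 hr at room temperature in 10 mM Tris-HCl pH 8.0 with test compound at set molar ratios. It was desalted into 50 mM ammonium bicarbonate with 0.02% CYMAL, pH 8.0, then trypsin-digested overnight, either directly or after DTT (17 mM, 30 min) and iodoacetamide (55 mM, 1 hr, dark). Digests were analysed by MALDI-TOF MS with CHCA matrix.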
# [3] = molecular target: T2, hMGL (recombinant hexa-histidine-tagged human MGL) (Homo sapiens, UniProt Q99685); assay: Fluorescence-based AHMMCE hydrolysis assay, E. coli lysate containing hMGL; type: biochemical; conditions: for hMGL inhibition potency (in words): E. coli lysate containing hMGL, 3-hr incubation, AHMMCE
# T2 sequence (Q99685 1-303): T1 sequence (Q99685 1-303)
# In short: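 Test compound was preincubated 15 min at room temperature with E. coli lysate containing hMGL (175 ng total protein) in 50 mM Tris-HCl pH 7.4 with 8% DMSO. AHMMCE was then added (20 μM final) and fluorescence (360/460 nm) read every 15 min for 3 hr. HMC formed at 2 h was quantified against an HMC standard curve, and IC50 was fitted by nonlinear regression.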
# [4] = molecular target: T3, purified hMGL (Homo sapiens, UniProt Q99685); assay: Inhibition of purified hMGL at fixed inhibitor:hMGL molar ratios; type: biochemical; conditions: for hMGL Inhibition (%) 10 min: 50 μM AHMMCE, 1 hr preincubation
# T3 sequence (Q99685 1-303): T1 sequence (Q99685 1-303)
# [5] = inhibitor:hMGL molar ratio 3.3:1
# [6] = inhibitor:hMGL molar ratio 8.3:1
Molecule,hMGL inhibition potency (in words) [3],hMGL Inhibition (%) 10 min ([4]; inhibitor:hMGL molar ratio 1:1),"hMGL Inhibition (%) 10 min [4, 5]","hMGL Inhibition (%) 10 min [4, 6]",other results
LY2183240,–,–,–,–,IC50 [1]: ~5.3 nM
"CCCCC/C=C\C/C=C\C/C=C\C/C=C\CCCCN1C(=O)C=CC1=O [NAM, N-arachidonylmaleimide]",markedly less potent,51%,80%,82%,"Relative Alkylation of Cys208 ([2]; NAM:hMGL ratio 8.3:1): 0%; Relative Alkylation of Cys39 ([2]; NAM:hMGL ratio 8.3:1): 0%; Relative Alkylation of Cys39 ([2]; NAM:hMGL ratio 33:1): 100% ^(a); Relative Alkylation of Cys208 ([2]; NAM:hMGL ratio 33:1, relative to Cys39/Cys208 pair): 0% ^(a); extent of hMGL inhibition at large molar excesses ([3]; large molar NAM excesses (Figure 1C)): completely; hMGL Inhibition (%) 10 min ([4]; inhibitor:hMGL molar ratio 33:1): 84%; hMGL inhibition achieved with partial alkylation of Cys215 and/or Cys249 ([4]; molar ratio not stated at the place): ~ 80%"
"CN(C)C(=O)n1nnnc1Cc1ccc(-c2ccccc2)cc1 [AM6702, 5-((biphenyl-4-yl)methyl)-N,N-dimethyl-1H-tetrazole-1-carboxamide]",nM range,–,–,–,–
"CN(C)C(=O)n1nnc(Cc2ccc(-c3ccccc3)cc2)n1 [AM6701, 5-((biphenyl-4-yl)methyl)-N,N-dimethyl-2H-tetrazole-2-carboxamide]",–,72%,85%,91%,–
